# Screening results deposited in PubChem by several laboratories.
# GalR3 antag: human GalR3 antagonism; O60755; HEK293 GalR3-CNG cAMP membrane potential fluorescence; galR3 body fused to GalR1 C-terminus; inhibition, % at 3 µM; 360,000 compounds, 0.44% hits; AID 651719;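 active = inhibition above the screen-wide average plus 3 SD, cut at about 13% in these data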;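 also: forskolin and galanin both at EC90 stimulate the cells; cAMP rise reported by CNG channel membrane potential dye signal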
# Target sequence (O60755 1-299 limits assumed): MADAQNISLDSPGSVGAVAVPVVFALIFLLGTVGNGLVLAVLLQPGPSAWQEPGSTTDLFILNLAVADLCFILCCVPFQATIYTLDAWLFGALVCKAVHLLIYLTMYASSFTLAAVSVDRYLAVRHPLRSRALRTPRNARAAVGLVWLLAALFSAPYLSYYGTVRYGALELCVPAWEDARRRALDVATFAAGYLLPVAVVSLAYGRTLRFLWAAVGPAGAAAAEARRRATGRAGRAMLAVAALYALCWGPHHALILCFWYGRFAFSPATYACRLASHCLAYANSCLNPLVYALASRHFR
# Calb FLC: affects C. albicans growth with fluconazole | C. albicans CaCi-2 + fluconazole, Alamar Blue growth, 48 h | growth inhibition, % (test concentration not listed) | 300,000 compounds, 0.57% hits | AID 1979;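 active = growth inhibition above about 58% in most replicates, limit read from the data, passing the limit was not always enough; inconclusive = exactly half the replicates above a set limit; inactive = most replicates below a set limit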;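 also: all wells also contain fluconazole at 8 µg/ml as a sub-toxic cotreatment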
# MC4R ag barr: activates human MC4R beta-arrestin recruitment; U2OS MC4R beta-arrestin complementation, luminescence; percent of melanotan II response, DMSO zero; 360,000 compounds, 0.98% hits; AID 540308; activation, % at 8.9 µM; P32245;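 active = activation above a per-plate cutoff, the mean activation of sample wells on that plate plus 3 SD, cut at about 8% in these data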
# Efflux pump mplx: antifungal efflux pump inhibition, Nile Red retention. S. cerevisiae Candida pump triplex. 330,000 compounds, 0.44% hits. inhibition, % at 10 µM;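 active = plate passing quality check with inhibition over a set limit, or well fluorescence over plate mean plus 4 SD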;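 also: Nile Red retained in pooled yeast measured as flow cytometry median fluorescence; higher means more Nile Red kept so more efflux inhibition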
# H9c2 TAG inh: reduces triacylglycerol accumulation in H9c2 cells. Nile Red lipid (TAG) fluorescence; cells loaded with 200 µM oleic acid. inhibition, % at 12.5 µM. 230,000 compounds, 0.66% hits. AID 651582;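 active = pattern-corrected inhibition of lipid staining of at least 50% with the nuclear-stain viability signal not falling by more than 50%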
# MC4R antagonist: human MC4R antagonism in cAMP assay; P32245; MC4R-expressing cells, MTII-stimulated cAMP, LANCE TR-FRET; inhibition, % at 6.5 µM; 360,000 compounds, 0.48% hits;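 active = inhibition above its plate's cutoff, the mean of tested wells on that plate plus 3 SD, cut at about 29% in these data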
#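 Test system: U2OS cells stably expressing human melanocortin 4 receptor (MC4R); also added: Melanotan II challenge; compound: 6.5 µM single dose; timing: 30-min compound preincubation, 1-h Melanotan II challenge, 1-h detection, room temperature; signal: Eu-cAMP/anti-cAMP TR-FRET, emission 671 nm; repeats: one well per compound, no replicates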
# MC4R barr conf: human MC4R beta-arrestin agonism confirmation. shares compounds with MC4R ag barr. U2OS MC4R beta-arrestin recruitment, luminescence; scaled DMSO 0%, Melanotan II 100%. activation, % at 8.9 µM. 2,400 compounds, 31% hits. AID 602192;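 active = mean activation across replicates above the hit cutoff set in the earlier primary screen, cut at about 8% in these data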
# MOR-DOR barr ag: counter-screen for MC4R agonists: agonists of mu-delta opioid heterodimer. 2,400 compounds, 5.8% hits. shares compounds with MC4R ag barr. U2OS PathHunter beta-arrestin, beta-gal luminescence; percent of deltorphin B response, DMSO zero. activation, % at 9.2 µM;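 active = mean activation across replicates exceeds the hit threshold derived in the earlier primary screen, cut at about 18% in these data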
# Numbers stand for hits; i = inactive; ? = inconclusive; nt = no result shown. An excerpt weighted towards active compounds, which were near 2.9% of everything screened.
SMILES,GalR3 antag,Calb FLC,MC4R ag barr,Efflux pump mplx,H9c2 TAG inh,MC4R antagonist,MC4R barr conf,MOR-DOR barr ag
O=C(COc1ccccc1[N+](=O)[O-])Nc1ccc2c(c1)CCC2,i,nt,13,i,i,i,i,i
CCN(Cc1ccccc1)S(=O)(=O)c1ccc(S(=O)(=O)N(Cc2ccccn2)Cc2ccco2)cc1,i,i,12.9,i,nt,i,i,i
CCOC(=O)c1c(CSc2ccc(CC)cc2)oc2ccc(O)c(CN(C)C)c12,i,i,20,i,nt,i,15,i
CCCCC(CC)C(=O)Nc1cc(C(=O)NCc2ccc(C)cc2)ccc1N1CCC2(CC1)CC(c1cccc(Br)c1)=NO2 (stereo not given),i,nt,i,i,i,i,nt,nt
CCNC(=O)C1(C)CCCN(C(=O)c2ccc(F)c(C)c2)C1 (stereo not given),i,nt,i,nt,i,i,nt,nt
O=C(CSc1nnc(COc2ccccc2)o1)N1CCN(c2ccccc2)CC1,i,i,i,i,nt,i,nt,nt
Cc1cccc(OCc2nnc(SCC(=O)Nc3ncc(C)s3)o2)c1,i,i,i,i,i,i,nt,nt
CCn1c(CC(=O)Nc2ccc(F)cc2)nnc1SCC(=O)NC1CCCC1,i,i,i,i,nt,i,nt,nt
CC(C)=C[C@H]1C[C@H](C)[C@H]2CC[C@H](C)c3c(O)c(O[C@H]4OC[C@H](O)[C@@H](O)[C@@H]4O)c(C)c1c32,i,nt,12,nt,nt,i,i,i
COC(=O)c1c(NC(=O)c2cccc([N+](=O)[O-])c2)sc(C(N)=O)c1C,i,i,12,i,i,i,i,i
Cc1cccc(N(C)c2cc(-c3ccc(F)cc3)nc3ccnn23)c1,i,nt,i,nt,i,i,nt,nt
Cc1cc(OCC(=O)Nc2sc3c(c2C#N)CC(C)(C)NC3(C)C)c(C(C)C)cc1Cl,i,i,14,i,nt,i,8.5,i
COc1cccc(C(O)c2nc(-c3ccc(N(C)C)cc3)cs2)c1 (stereo not given),i,nt,i,nt,i,i,nt,nt
Nc1[nH]c(C(=O)c2ccc(Br)cc2)c(-c2ccncc2)c1C(=O)NCCc1c[nH]c2ccccc12,i,nt,nt,nt,nt,nt,nt,nt
O=C(Nc1cccnc1)c1ccc(CN2CCc3ccccc3C2)cc1,i,i,i,i,i,i,nt,nt
CCCCC(=O)N(C)c1c(CC)nc2c(OCC(=O)N3CCOCC3)cccn12,i,nt,i,nt,i,i,nt,nt
COc1ccc(Cl)cc1CNC[C@H]1O[C@@H](n2ccc(N)nc2=O)[C@H](O)[C@@H]1O,i,nt,i,nt,i,i,nt,nt
CN1CCN(C(=O)c2ccc3c(c2)N(C)C(=O)/C(=C/c2cccc(Cl)c2)S3)CC1,i,i,i,i,nt,i,nt,nt
CCOC(=O)c1[nH]c2ccc(OC)cc2c1NC(=O)c1ccccc1C(=O)O,i,i,i,i,nt,i,nt,nt
CCCCCCCCNS(=O)(=O)CCNCCc1ccccc1,i,nt,10.0,nt,i,i,16,i
Cc1cc(C)c2nc(-c3ccccn3)cc(C(=O)NCc3ccc(S(N)(=O)=O)cc3)c2c1,i,i,9.7,i,nt,i,i,i
CCc1nc(Nc2cc(OC)ccc2OC)c2oc3ccccc3c2n1,i,i,10,i,nt,i,i,i
COc1cc(NC(=O)c2ccc(-c3ccc(Br)cc3)o2)ccc1NC(=O)C(C)C,i,i,15.3,i,i,i,i,i
Nc1nc(CCl)nc(Nc2ccccc2)n1,i,i,i,i,i,i,nt,nt
C[C@H]1COc2cc(NCCCN3CCOCC3)ccc2S(=O)(=O)N1,i,nt,nt,nt,nt,nt,nt,nt
SMILES,GalR3 antag,Calb FLC,MC4R ag barr,Efflux pump mplx,H9c2 TAG inh,MC4R antagonist,MC4R barr conf,MOR-DOR barr ag
COc1ccc(N2CCN(CC(=O)Nc3nnc(-c4ccccc4)s3)CC2)cc1,i,i,11,i,i,i,i,i
CC(C)(C)c1ccc(C(=O)NC(=O)COC(=O)c2ccco2)cc1,i,nt,13,nt,i,i,i,i
COc1ccc(C2c3ccc(O)cc3Oc3ncn4nc(-c5ccccn5)nc4c32)cc1 (stereo not given),i,i,49,i,i,i,9.5,i
N#C/C(=C(/O)COC(=O)CSc1ccc(Cl)cc1)c1nc2ccccc2[nH]1,i,i,9.7,i,nt,i,i,i
Cc1noc(C)c1-c1ccc(C(=O)NCCc2ccccc2)c2occc12,i,nt,i,nt,i,i,nt,nt
CC1CCCN(S(=O)(=O)c2cc(C(=O)NCc3ccco3)ccc2Cl)C1 (stereo not given),i,nt,i,i,i,i,nt,nt
